Test results published in ChEMBL document CHEMBL1150419, “Structure-activity relationships of a peptide inhibitor of the human FcRn:human IgG interaction” (Bioorg Med Chem, 2008).
Square brackets hold non-standard residues; d marks the D form. Peptide text beside a SMILES is read from it. Dap = NC[C@H](N)C(=O)O

These compounds were tested against IgG receptor FcRn large subunit p51 (Homo sapiens, UniProt P55899) (assay: Inhibition of human IgG binding to soluble human FcRn by ELISA).
Procedure, shortened: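 Biotinylated soluble human FcRn immobilized on neutravidin plates, incubated with hIgG (3 nM, constant) and peptide at varying concentrations for 2 h at 37 °C. After washing, bound hIgG detected with peroxidase-conjugated hIgG-specific Fab fragments.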

IgG receptor FcRn large subunit p51, sequence (P55899 whole entry, the tested form may be a part): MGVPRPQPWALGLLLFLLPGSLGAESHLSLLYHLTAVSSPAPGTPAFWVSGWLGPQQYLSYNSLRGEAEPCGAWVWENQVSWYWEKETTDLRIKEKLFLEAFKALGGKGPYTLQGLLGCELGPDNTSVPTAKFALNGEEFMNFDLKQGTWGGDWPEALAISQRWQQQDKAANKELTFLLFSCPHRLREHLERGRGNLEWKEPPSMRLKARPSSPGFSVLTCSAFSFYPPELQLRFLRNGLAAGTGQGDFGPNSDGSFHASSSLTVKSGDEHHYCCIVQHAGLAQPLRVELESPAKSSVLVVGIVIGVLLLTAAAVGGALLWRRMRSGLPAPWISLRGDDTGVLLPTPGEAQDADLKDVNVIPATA

| SMILES | IC50 [µM] |
| --- | --- |
| CC(C)C[C@H](NC(=O)[C@@H](C)NC(=O)[C@@H](Cc1ccccc1)NC(=O)[C@H](Cc1ccccc1)NC(=O)[C@H](Cc1cnc[nH]1)NC(=O)CNC(=O)[C@@H](NC(=O)[C@@H](NC(=O)[C@H](Cc1ccccc1)NC(=O)[C@H](CCCNC(=N)N)NC(=O)[C@@H](N)CCC(N)=O)C(C)(C)S)[C@@H](C)O)C(=O)N[C@@H](Cc1ccc(O)cc1)C(=O)N1CCC[C@H]1C(=O)N[C@@H](CS)C(=O)N[C@@H](CC(N)=O)C(=O)NCC(=O)N1CCC[C@H]1C(=O)O | 4.3 |
| CC(C)C[C@H](NC(=O)CNC(=O)[C@@H](CCCN=C(N)N)NC(=O)[C@H](Cc1ccccc1)NC(=O)[C@H](Cc1cnc[nH]1)NC(=O)CNC(=O)[C@@H](NC(=O)[C@@H](NC(=O)[C@H](Cc1ccccc1)NC(=O)[C@H](CCCN=C(N)N)NC(=O)[C@@H](N)CCC(N)=O)C(C)(C)S)[C@@H](C)O)C(=O)N[C@@H](Cc1ccc(O)cc1)C(=O)N1CCC[C@H]1C(=O)N[C@@H](CS)C(=O)N[C@@H](CC(N)=O)C(=O)NCC(=O)N1CCC[C@H]1C(=O)O | 4.1 |
| CC(C)C[C@H](NC(=O)CNC(=O)CNC(=O)[C@H](Cc1c[nH]c2ccccc12)NC(=O)[C@H](Cc1cnc[nH]1)NC(=O)CNC(=O)[C@@H](NC(=O)[C@@H](NC(=O)[C@H](Cc1ccccc1)NC(=O)[C@H](CCCN=C(N)N)NC(=O)[C@@H](N)CCC(N)=O)C(C)(C)S)[C@@H](C)O)C(=O)N[C@@H](Cc1ccc(O)cc1)C(=O)N1CCC[C@H]1C(=O)N[C@@H](CS)C(=O)N[C@@H](CC(N)=O)C(=O)NCC(=O)N1CCC[C@H]1C(=O)O | 26 |
| CC(C)C[C@H](NC(=O)CNC(=O)CNC(=O)[C@H](Cc1ccccc1)NC(=O)[C@H](Cc1cnc[nH]1)NC(=O)CNC(=O)[C@@H](NC(=O)[C@H](CCCN)NC(=O)[C@H](Cc1ccccc1)NC(=O)[C@H](CCCNC(=N)N)NC(=O)[C@@H](N)CCC(N)=O)[C@@H](C)O)C(=O)N[C@@H](Cc1ccc(O)cc1)C(=O)N1CCC[C@H]1C(=O)N[C@@H](CC(=O)O)C(=O)N[C@@H](CC(N)=O)C(=O)NCC(=O)N1CCC[C@H]1C(=O)O | 120 |
| CC(C)C[C@H](NC(=O)CNC(=O)CNC(=O)[C@H](Cc1ccccc1)NC(=O)[C@H](Cc1cnc[nH]1)NC(=O)CNC(=O)[C@@H](NC(=O)[C@H](NC(=O)[C@@H](Cc1ccccc1)NC(=O)[C@H](CCCN=C(N)N)NC(=O)[C@@H](N)CCC(N)=O)C(C)(C)S)[C@@H](C)O)C(=O)N[C@@H](Cc1ccc(O)cc1)C(=O)N1CCC[C@H]1C(=O)N[C@H](CS)C(=O)N[C@@H](CC(N)=O)C(=O)NCC(=O)N1CCC[C@H]1C(=O)O | 11.4 |
| CC(C)C[C@H](NC(=O)CNC(=O)[C@@H](Cc1cnc[nH]1)NC(=O)[C@H](Cc1ccccc1)NC(=O)[C@H](Cc1cnc[nH]1)NC(=O)CNC(=O)[C@@H](NC(=O)[C@@H](NC(=O)[C@H](Cc1ccccc1)NC(=O)[C@H](CCCNC(=N)N)NC(=O)[C@@H](N)CCC(N)=O)C(C)(C)S)[C@@H](C)O)C(=O)N[C@@H](Cc1ccc(O)cc1)C(=O)N1CCC[C@H]1C(=O)N[C@@H](CS)C(=O)N[C@@H](CC(N)=O)C(=O)NCC(=O)N1CCC[C@H]1C(=O)O | 3.6 |
| CC[C@H](C)[C@@H](NC(=O)CNC(=O)[C@H](Cc1ccccc1)NC(=O)[C@H](Cc1cnc[nH]1)NC(=O)CNC(=O)[C@@H](NC(=O)[C@@H](NC(=O)[C@H](Cc1ccccc1)NC(=O)[C@H](CCCNC(=N)N)NC(=O)[C@@H](N)CCC(N)=O)C(C)(C)S)[C@@H](C)O)C(=O)N[C@@H](CC(C)C)C(=O)N[C@@H](Cc1ccc(O)cc1)C(=O)N1CCC[C@H]1C(=O)N[C@@H](CS)C(=O)N[C@@H](CC(N)=O)C(=O)NCC(=O)N1CCC[C@H]1C(=O)O | 18 |
| CC(C)C[C@H](NC(=O)Cc1cccc(NC(=O)[C@H](Cc2ccccc2)NC(=O)[C@H](Cc2cnc[nH]2)NC(=O)CNC(=O)[C@@H](NC(=O)[C@@H](NC(=O)[C@H](Cc2ccccc2)NC(=O)[C@@H](N)CCCN=C(N)N)C(C)(C)S)[C@@H](C)O)c1)C(=O)N[C@@H](Cc1ccc(O)cc1)C(=O)N1CCC[C@H]1C(=O)N[C@@H](CS)C(=O)O | 14 |
| CC(C)C[C@H](NC(=O)[C@H]1CCCN1C(=O)CNC(=O)[C@H](Cc1ccccc1)NC(=O)[C@H](Cc1cnc[nH]1)NC(=O)CNC(=O)[C@@H](NC(=O)[C@@H](NC(=O)[C@H](Cc1ccccc1)NC(=O)[C@H](CCCNC(=N)N)NC(=O)[C@@H](N)CCC(N)=O)C(C)(C)S)[C@@H](C)O)C(=O)N[C@@H](Cc1ccc(O)cc1)C(=O)N1CCC[C@H]1C(=O)N[C@@H](CS)C(=O)N[C@@H](CC(N)=O)C(=O)NCC(=O)N1CCC[C@H]1C(=O)O | 1.4 |
| CC(C)C[C@H](NC(=O)CNC(=O)CNC(=O)[C@H](Cc1ccccn1)NC(=O)[C@H](Cc1cnc[nH]1)NC(=O)CNC(=O)[C@@H](NC(=O)[C@@H](NC(=O)[C@H](Cc1ccccc1)NC(=O)[C@H](CCCNC(=N)N)NC(=O)[C@@H](N)CCC(N)=O)C(C)(C)S)[C@@H](C)O)C(=O)N[C@@H](Cc1ccc(O)cc1)C(=O)N1CCC[C@H]1C(=O)N[C@@H](CS)C(=O)N[C@@H](CC(N)=O)C(=O)NCC(=O)N1CCC[C@H]1C(=O)O | 90 |
| CC(C)C[C@H](NC(=O)CN(C)C(=O)CNC(=O)[C@H](Cc1ccccc1)NC(=O)[C@H](Cc1cnc[nH]1)NC(=O)CNC(=O)[C@@H](NC(=O)[C@@H](NC(=O)[C@H](Cc1ccccc1)NC(=O)[C@H](CCCN=C(N)N)NC(=O)[C@@H](N)CCC(N)=O)C(C)(C)S)[C@@H](C)O)C(=O)N[C@@H](Cc1ccc(O)cc1)C(=O)N1CCC[C@H]1C(=O)N[C@@H](CS)C(=O)N[C@@H](CC(N)=O)C(=O)NCC(=O)N1CCC[C@H]1C(=O)O | 0.9 |
| CC(C)C[C@H](NC(=O)CN1CCC[C@@H](NC(=O)[C@H](Cc2ccccc2)NC(=O)[C@H](Cc2cnc[nH]2)NC(=O)CNC(=O)[C@@H](NC(=O)[C@@H](NC(=O)[C@H](Cc2ccccc2)NC(=O)[C@@H](N)CCCN=C(N)N)C(C)C)[C@@H](C)O)C1=O)C(=O)N[C@@H](Cc1ccc(O)cc1)C(=O)N1CCC[C@H]1C(=O)N[C@@H](C)C(=O)O | 38 |
| CC(C)C[C@H](NC(=O)CNC(=O)CNC(=O)[C@H](Cc1ccccc1)NC(=O)[C@H](Cc1cnc[nH]1)NC(=O)CNC(=O)[C@@H](NC(=O)[C@@H](NC(=O)[C@H](Cc1ccccc1)NC(=O)[C@H](CCCN=C(N)N)NC(=O)[C@@H](N)CCC(N)=O)C(C)(C)S)[C@@H](C)O)C(=O)N[C@@H](Cc1ccc(F)cc1)C(=O)N1CCC[C@H]1C(=O)N[C@@H](CS)C(=O)N[C@@H](CC(N)=O)C(=O)NCC(=O)N1CCC[C@H]1C(=O)O | 26 |
| CC(C)C[C@H](NC(=O)CNC(=O)CNC(=O)[C@H](Cc1ccccc1)NC(=O)[C@H](Cc1cnc[nH]1)NC(=O)CNC(=O)[C@@H](NC(=O)[C@H](CN)NC(=O)[C@H](Cc1ccccc1)NC(=O)[C@H](CCCN=C(N)N)NC(=O)[C@@H](N)CCC(N)=O)[C@@H](C)O)C(=O)N[C@@H](Cc1ccc(O)cc1)C(=O)N1CCC[C@H]1C(=O)N[C@@H](CCC(=O)O)C(=O)N[C@@H](CC(N)=O)C(=O)NCC(=O)N1CCC[C@H]1C(=O)O (H-QRF[Dap]TGHFGGLYPENGP-OH) | > 125 |

Continued, values first:

| IC50 [µM] | SMILES |
| --- | --- |
| 2 | CC(C)C[C@H](NC(=O)CNC(=O)CNC(=O)[C@H](Cc1ccccc1)NC(=O)[C@H](Cc1cnc[nH]1)NC(=O)CNC(=O)[C@@H](NC(=O)[C@@H](NC(=O)[C@H](Cc1ccccc1)NC(=O)[C@@H](N)CCCN=C(N)N)C(C)(C)S)[C@@H](C)O)C(=O)N[C@@H](Cc1ccc(O)cc1)C(=O)N1CCC[C@H]1C(=O)N[C@@H](CS)C(=O)O |
| 2.4 | CC(C)C[C@@H](C(=O)N[C@@H](Cc1ccc(O)cc1)C(=O)N1CCC[C@H]1C(=O)N[C@@H](CS)C(N)=O)N(C)C(=O)CN(C)C(=O)CNC(=O)[C@H](Cc1ccccc1)NC(=O)[C@H](Cc1csc[n+]1C)NC(=O)CNC(=O)[C@@H](NC(=O)[C@@H](NC(=O)[C@H](Cc1ccccc1)NC(=O)[C@@H](N)CCCN=C(N)N)C(C)(C)S)[C@@H](C)O |
| > 125 | CC(C)C[C@H](NC(=O)c1ccc(CNC(=O)[C@H](Cc2ccccc2)NC(=O)[C@H](Cc2cnc[nH]2)NC(=O)CNC(=O)[C@@H](NC(=O)[C@@H](NC(=O)[C@H](Cc2ccccc2)NC(=O)[C@@H](N)CCCNC(=N)N)C(C)(C)S)[C@@H](C)O)cc1)C(=O)N[C@@H](Cc1ccc(O)cc1)C(=O)N1CCC[C@H]1C(=O)N[C@@H](CS)C(=O)O |
| 23 | CC(C)C[C@H](NC(=O)[C@H]1CSC2C[C@@H](NC(=O)[C@H](Cc3ccccc3)NC(=O)[C@H](Cc3cnc[nH]3)NC(=O)CNC(=O)[C@@H](NC(=O)[C@H](NC(=O)[C@H](Cc3ccccc3)NC(=O)[C@@H](N)CCCNC(=N)N)C(C)(C)S)[C@@H](C)O)C(=O)N21)C(=O)N[C@@H](Cc1ccc(O)cc1)C(=O)N1CCC[C@H]1C(=O)N[C@@H](CS)C(=O)O (some centres not stated) |
| > 250 | CC(C)C[C@H](NC(=O)CNC(=O)CNC(=O)[C@H](Cc1ccccc1)NC(=O)[C@H](Cc1cnc[nH]1)N(C)C(=O)CNC(=O)[C@@H](NC(=O)[C@@H](NC(=O)[C@H](Cc1ccccc1)NC(=O)[C@@H](N)CCCN=C(N)N)C(C)(C)S)[C@@H](C)O)C(=O)N[C@@H](Cc1ccc(O)cc1)C(=O)N1CCC[C@H]1C(=O)N[C@@H](CS)C(=O)O |
| 37 | CC(C)C[C@@H](C(=O)N[C@@H](Cc1ccc(O)cc1)C(=O)N1CCC[C@H]1C(=O)N[C@@H](C)C(=O)O)N(C)C(=O)CN(C)C(=O)CNC(=O)[C@H](Cc1ccccc1)NC(=O)[C@H](Cc1cnc[nH]1)NC(=O)CNC(=O)[C@@H](NC(=O)[C@@H](NC(=O)[C@H](Cc1ccccc1)NC(=O)[C@@H](N)CCCNC(=N)N)C(C)C)[C@@H](C)O |
| > 125 | CC(C)C[C@H](NC(=O)Cc1ccc(NC(=O)[C@H](Cc2ccccc2)NC(=O)[C@H](Cc2cnc[nH]2)NC(=O)CNC(=O)[C@@H](NC(=O)[C@@H](NC(=O)[C@H](Cc2ccccc2)NC(=O)[C@@H](N)CCCN=C(N)N)C(C)(C)S)[C@@H](C)O)cc1)C(=O)N[C@@H](Cc1ccc(O)cc1)C(=O)N1CCC[C@H]1C(=O)N[C@@H](CS)C(=O)O |
| 5.7 | CC(C)C[C@@H](C(=O)N[C@@H](Cc1ccc(O)cc1)C(=O)N1CCC[C@H]1C(=O)N[C@@H](CS)C(=O)O)N(C)C(=O)CN(C)C(=O)CNC(=O)[C@H](Cc1ccccc1)NC(=O)[C@H](Cc1c[nH]nn1)NC(=O)CNC(=O)[C@@H](NC(=O)[C@@H](NC(=O)[C@H](Cc1ccccc1)NC(=O)[C@@H](N)CCCNC(=N)N)C(C)(C)S)[C@@H](C)O |
